The record followed here is ChEMBL document CHEMBL4364284, “Design, Synthesis, and Efficacy Testing of Nitroethylene- and 7-Nitrobenzoxadiazol-Based Flavodoxin Inhibitors against Helicobacter pylori Drug-Resistant Clinical Strains and in Helicobacter pylori-Infected Mice” (J Med Chem, 2019).

A short description of series [1]: Stability of the compound in DMSO-d6 at pH 1 incubated for 19 hrs under shaking condition by 1H-NMR analysis. The format is physicochemical. As to conditions: pH 1, 19 h.
For another series, the system named is Escherichia coli. Put plainly: Effect on growth of Escherichia coli DH5[alpha] after 48 hrs by resazurin-dye based microdilution assay. The format is organism-based.
Series [2] is described as follows: Therapeutic index, ratio of MCC50 for human HeLa cells to MIC for inhibition of flavodoxin in rifampicin-resistant Helicobacter pylori isolate 5 assessed as reduction in bacterial growth. Particulars: read-out: TI. The series is classed as toxicity. The method in brief:
(§1)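 TI is MCC50/MIC. For MCC50, HeLa cells (30 000/well, DMEM with 10% FBS) were exposed to compound at 25–1000 μM final. Viability by XTT at 450/650 nm; MCC50 is the concentration giving 50% lysis from viability curves. Run twice in triplicate.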

The nature of series [3]: Toxicity in NMRI mouse assessed as change in body weight at 1 to 20 mg/100g, po administered daily via gavage for 8 days. The format is organism-based. As to conditions: in vivo, 192 h.
Series [4] can be described thus: Therapeutic index, ratio of MCC50 for human HeLa cells to MIC for inhibition of flavodoxin in metronidazole-resistant Helicobacter pylori isolate 3 assessed as reduction in bacterial growth. The format is toxicity. Particulars: read-out: TI. The method in brief: as §1
Series [5] in a line: Toxicity in NMRI mouse infected with Helicobacter pylori SS1 assessed as change in body weight at 1 to 20 mg/100g, po administered daily via gavage for 8 days starting from 1 week post-infection. The series is classed as organism-based. Particulars: in vivo. The method in brief: (§2)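 Compound in 5–10% DMSO/olive oil (100 μL) given by daily oral gavage for 8 days from day 8. Body weight and appetite were monitored during treatment; infected controls received vehicle alone.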

A short description of series [6]: Therapeutic index, ratio of MCC50 for human HeLa cells to MIC for inhibition of flavodoxin in clarithromycin/metronidazole-resistant Helicobacter pylori isolate 4 assessed as reduction in bacterial growth. The format is toxicity. Particulars: read-out: TI. The procedure, abridged:
as §1

Series [7] has as its target T1, Flavodoxin (Helicobacter pylori (strain ATCC 700392 / 26695) (Campylobacter pylori)) (UniProt O25776).
T1 sequence (whole entry): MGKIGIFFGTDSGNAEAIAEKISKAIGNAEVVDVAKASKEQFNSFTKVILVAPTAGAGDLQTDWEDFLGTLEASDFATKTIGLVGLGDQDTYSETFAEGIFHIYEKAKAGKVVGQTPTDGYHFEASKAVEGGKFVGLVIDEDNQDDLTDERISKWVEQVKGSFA
Nature of the series: Binding affinity to Helicobacter pylori flavodoxin by isothermal titration calorimetric method. Background: Isothermal titration calorimetry measures the heat released or taken up as one component is titrated into another.

The target of series [8] is T1, Flavodoxin (Helicobacter pylori (strain ATCC 700392 / 26695) (Campylobacter pylori)). Put plainly: Binding affinity to Helicobacter pylori flavodoxin by thermal upshift assay.
For series [9] the target is unchanged. Nature of the series: Inhibition of flavodoxin in Helicobacter pylori SS1 assessed as reduction in bacterial growth measured after 48 hrs by resazurin staining-based microdilution method. The procedure, abridged:
(§3)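 Broth microdilution in brain heart infusion with 4% FBS. Inoculum diluted to OD600 0.01. Two-fold dilutions from a DMSO stock cover 64–0.031 μg/mL, with DMSO ≤1% v/v. Incubated 48 h at 37 °C under microaerophilic conditions. MIC is the lowest concentration giving complete growth inhibition, read by resazurin colour change and confirmed by spotting on blood agar. Run twice in triplicate.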
For orientation: The colour change of resazurin is a common sign of viable cells or microbes.

A short description of series [10]: Therapeutic index, ratio of MCC50 for human HeLa cells to MIC for inhibition of flavodoxin in Helicobacter pylori SS1 assessed as reduction in bacterial growth. As to conditions: HeLa cells versus Helicobacter pylori SS1, read-out: TI. The format is toxicity. The method in brief:
as §1

Series [11] deals with Helicobacter pylori. Nature of the series: Antibacterial activity against Helicobacter pylori SS1 infected in NMRI mouse assessed as reduction in gastric colonization at 1 to 20 mg/100g, po administered daily via gavage for 8 days starting from 1 week post-infection and measured 8 days post-last dose. The format is functional, organism-based. The method in brief: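 Female 6-week-old SPF NMRI mice, seven per condition, infected orogastrically on days 1 and 3 with 100 μL Hp SS1 (5 × 10^8 CFU/mL). From day 8, 100 μL compound in 5–10% DMSO/95–90% olive oil by daily oral gavage for 8 days. Infected controls got vehicle. Killed day 24; stomach homogenates plated 5 days at 37 °C microaerophilic; CFU/g tissue versus control. Mann-Whitney U and unpaired t tests, p ≤ 0.05.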

Series [12] is described as follows: Therapeutic index, ratio of MCC50 for human HeLa cells to MIC for inhibition of flavodoxin in Helicobacter pylori ATCC 700392 26695 assessed as reduction in bacterial growth. The series is classed as toxicity. As to conditions: HeLa cells versus Helicobacter pylori ATCC 700392 26695, read-out: TI. The method in brief: as §1
The target of series [13] is T1, Flavodoxin (Helicobacter pylori (strain ATCC 700392 / 26695) (Campylobacter pylori)). Nature of the series: Inhibition of flavodoxin in Helicobacter pylori ATCC 700392 26695 assessed as reduction in bacterial growth measured after 48 hrs by resazurin staining-based microdilution method. As to conditions: Helicobacter pylori 26695. The procedure, abridged:
as §3

The subject of series [14] is Helicobacter pylori. Nature of the series: Antibacterial activity against Helicobacter pylori SS1 infected in NMRI mouse assessed as bacterial eradication at 10 mg/100g, po administered daily via gavage for 8 days starting from 1 week post-infection and measured 8 days post-last dose relative to control. The series is classed as functional. The method in brief:
(§4)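 From day 8, 100 μL compound in 5–10% DMSO/95–90% olive oil by daily oral gavage for 8 days. Infected controls got vehicle. Killed day 24; stomach homogenates plated 5 days at 37 °C microaerophilic; CFU/g tissue versus control. Mann-Whitney U and unpaired t tests, p ≤ 0.05.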

Series [15] in a line: Cytotoxicity against human HeLa cells assessed as reduction in cell viability by XTT assay. The format is cell-based. As to conditions: read-out: MCC50. The procedure, abridged:
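HeLa cells grown in DMEM with 10% FBS, penicillin and streptomycin at 37 °C, 5% CO2; 30 000 cells/well. XTT viability read at 450 and 650 nm. MCC50 (50% lysis) came from viability-versus-concentration curves. Two experiments, each in triplicate.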
(Tetrazolium dyes change colour on reduction, which living cells bring about.)

Another series deals with Staphylococcus aureus. Nature of the series: Effect on growth of Staphylococcus aureus ATCC 1228 after 48 hrs by resazurin-dye based microdilution assay. The series is classed as organism-based.
Series [16] is described as follows: Therapeutic index, ratio of MCC50 for human HeLa cells to MIC for inhibition of flavodoxin in Mnz-resistant Helicobacter pylori NCTC 11637 ATCC 43504 assessed as reduction in bacterial growth. The format is toxicity. As to conditions: read-out: TI. The procedure, abridged: as §1
A short description of series [17]: Therapeutic index, ratio of MCC50 for human HeLa cells to MIC for inhibition of flavodoxin in metronidazole-resistant Helicobacter pylori isolate 1 assessed as reduction in bacterial growth. The format is toxicity. As to conditions: read-out: TI. The method in brief:
as §1

Series [18] is described as follows: Therapeutic index, ratio of MCC50 for human HeLa cells to MIC for inhibition of flavodoxin in clarithromycin/metronidazole-resistant Helicobacter pylori isolate 6 assessed as reduction in bacterial growth. As to conditions: read-out: TI. The format is toxicity. The method in brief: as §1
In series [19] the target is T1, Flavodoxin (Helicobacter pylori (strain ATCC 700392 / 26695) (Campylobacter pylori)). Nature of the series: Inhibition of flavodoxin in Mnz-resistant Helicobacter pylori NCTC 11637 ATCC 43504 assessed as reduction in bacterial growth measured after 48 hrs by resazurin staining-based microdilution method. As to conditions: Helicobacter pylori NCTC 11637 = CCUG 17874 = ATCC 43504. The method in brief:
as §3

Series [20] deals with Helicobacter pylori. Put plainly: Antibacterial activity against Helicobacter pylori SS1 infected in NMRI mouse assessed as bacterial eradication at 20 mg/100g, po administered daily via gavage for 8 days starting from 1 week post-infection and measured 8 days post-last dose relative to control. The format is functional. The method in brief:
as §4

Series [21] in a line: Toxicity in NMRI mouse infected with Helicobacter pylori SS1 assessed as change in appetite at 1 to 20 mg/100g, po administered daily via gavage for 8 days starting from 1 week post-infection. The series is classed as organism-based. As to conditions: in vivo. The procedure, abridged: as §2
A short description of series [22]: Therapeutic index, ratio of MCC50 for human HeLa cells to MIC for inhibition of flavodoxin in metronidazole-resistant Helicobacter pylori isolate 2 assessed as reduction in bacterial growth. The series is classed as toxicity. Particulars: read-out: TI. The procedure, abridged: as §1

≈ marks a conversion by molar mass, not a printed value. Calls of active or inactive are those of the source. The rule behind the calls is not given here.

With `COc1ccc(C[S+]([O-])c2ccc(N)c3nonc23)cc1` (centres undefined), in [1], the Stability entry is “Stable”. The Activity entry was “Non-Toxic” with Escherichia coli; “Non-Toxic” in series [3]; “Non-Toxic” in series [5]; 5% in the series on Helicobacter pylori [14]; “Non-Toxic” in the series on Staphylococcus aureus; 60% with Helicobacter pylori [20]. For the same molecule, the Activity result in series [21] is “Non-Toxic”. For the same molecule, the selectivity ratio is 9.5 in series [2]; 9.5 in [4]; 9.5 in series [6]; above 9.5 in series [10]; above 39 in [12]; above 19 in [16]. Further, the selectivity ratio in series [17], in series [18] and in [22] was 9.5 each time. Besides, the outcome (in series [7]; in series [8]; in the series with Helicobacter pylori [11]) was Active. The MIC amounted to 105 µM (≈ 31.9 µg/mL) in series [9], 26 µM (≈ 7.89 µg/mL) in [13] and 53 µM (≈ 16.1 µg/mL) in [19]. Moreover, the CC50 in series [15] was above 1000 µM.
